# Measurements taken from ChEMBL document CHEMBL3804761, “Synthesis of a stable and orally bioavailable englerin analogue” (Bioorg Med Chem Lett, 2016).
# Columns and labels:
# Assay type in all cases: functional
# U-251 = assay: Growth inhibition of human U251 cells incubated for 48 hrs by sulforhodamine B assay; details: U-251, 48 h
# In short: (§1)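 Tested in the standard NCI 60-cell-line protocol with two-day drug exposure and a sulforhodamine B endpoint. Compounds were first screened at a single final concentration of 10 µM, reported as growth percent. They were then run as five 10-fold dilutions starting from a high concentration of 100 µM to give dose-response curves.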
# [1] = Growth inhibition of human UACC62 cells assessed as cell growth at 10 uM incubated for 48 hrs by sulforhodamine B assay relative to control; details: UACC-62, 48 h, read-out: Activity
# In short: (§2)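 NCI 60-cell line standard protocol, one-dose screen: single final concentration 10 µM, 2-day drug exposure, sulforhodamine B (SRB) endpoint; read-out is growth percent relative to untreated control.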
# 786-0 = assay: Growth inhibition of human 786-0 cells assessed as cell growth at 10 uM incubated for 48 hrs by sulforhodamine B assay relative to control; details: 786-0, 48 h, read-out: Activity
# In short: (§3)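 Run in the standard NCI 60-cell-line screen. Cells were exposed to drug for two days, and the read-out was sulforhodamine B staining. Compound was tested at a single final concentration of 10 µM in every line, and results are reported as growth percent.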
# MDA-MB-435 = assay: Growth inhibition of human MDA-MB-435 cells assessed as cell growth at 10 uM incubated for 48 hrs by sulforhodamine B assay relative to control; details: MDA-MB-435, 48 h, read-out: Activity; in short: as §3
# NCI-H522 = assay: Growth inhibition of human NCI-H522 cells assessed as cell growth at 10 uM incubated for 48 hrs by sulforhodamine B assay relative to control; details: NCI-H522, 48 h, read-out: Activity; in short: as §3
# NCI/ADR-RES = assay: Growth inhibition of human NCI/ADR-RES cells incubated for 48 hrs by sulforhodamine B assay
# In short: (§4)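 NCI 60-cell-line panel, standard protocol. Cells exposed to compound for two days, growth read by sulforhodamine B staining. Tested at five 10-fold dilutions, top concentration 100 µM, to give dose-response curves.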
# HT-29 = assay: Growth inhibition of human HT-29 cells incubated for 48 hrs by sulforhodamine B assay; details: HT-29, 48 h; in short: as §4
# [2] = Growth inhibition of human SW620 cells incubated for 48 hrs by sulforhodamine B assay; details: SW-620, 48 h; in short: as §1
# SK-MEL-5 = assay: Growth inhibition of human SK-MEL-5 cells assessed as cell growth at 10 uM incubated for 48 hrs by sulforhodamine B assay relative to control; details: SK-MEL-5, 48 h, read-out: Activity; in short: as §3
# [3] = Growth inhibition of human BT549 cells assessed as cell growth at 10 uM incubated for 48 hrs by sulforhodamine B assay relative to control; details: BT-549, 48 h, read-out: Activity; in short: as §3
# [4] = Growth inhibition of human SKOV3 cells assessed as cell growth at 10 uM incubated for 48 hrs by sulforhodamine B assay relative to control; details: SK-OV-3, 48 h, read-out: Activity; in short: as §3
# MCF7 = assay: Growth inhibition of human MCF7 cells incubated for 48 hrs by sulforhodamine B assay; details: MCF7, 48 h; in short: as §4
# [5] = Growth inhibition of human SNB19 cells incubated for 48 hrs by sulforhodamine B assay; details: SNB-19, 48 h; in short: as §1
# SN12C [6] = assay: Growth inhibition of human SN12C cells assessed as cell growth at 10 uM incubated for 48 hrs by sulforhodamine B assay relative to control; details: read-out: Activity; in short: as §3
# [7] = Growth inhibition of human TK10 cells assessed as cell growth at 10 uM incubated for 48 hrs by sulforhodamine B assay relative to control; details: TK-10, 48 h, read-out: Activity; in short: as §2
# [8] = Growth inhibition of human RXF393 cells assessed as cell growth at 10 uM incubated for 48 hrs by sulforhodamine B assay relative to control; details: RXF 393, 48 h, read-out: Activity; in short: as §3
# [9] = Growth inhibition of human LOXIMVI cells assessed as cell growth at 10 uM incubated for 48 hrs by sulforhodamine B assay relative to control; details: LOX IMVI, read-out: Activity
# In short: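 Single-dose screen in the NCI 60-cell-line panel at one final concentration of 10 µM. Two-day drug exposure with a sulforhodamine B endpoint. Values are growth percent for each cell line.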
# [10] = Growth inhibition of human PC3 cells incubated for 48 hrs by sulforhodamine B assay; details: PC-3, 48 h; in short: as §4
# [11] = Growth inhibition of human HCT15 cells incubated for 48 hrs by sulforhodamine B assay; details: HCT-15, 48 h; in short: as §4
# SN12C [12] = assay: Growth inhibition of human SN12C cells incubated for 48 hrs by sulforhodamine B assay; in short: as §1
# [13] = Growth inhibition of human UO31 cells incubated for 48 hrs by sulforhodamine B assay; details: UO-31, 48 h; in short: as §1
# [14] = Growth inhibition of human Caki1 cells assessed as cell growth at 10 uM incubated for 48 hrs by sulforhodamine B assay relative to control; details: CAKI-1, 48 h, read-out: Activity; in short: as §3
# [15] = Growth inhibition of human UACC257 cells incubated for 48 hrs by sulforhodamine B assay; details: UACC-257, 48 h; in short: as §1
# [16] = Growth inhibition of human SNB19 cells assessed as cell growth at 10 uM incubated for 48 hrs by sulforhodamine B assay relative to control; details: SNB-19, 48 h, read-out: Activity; in short: as §3
# A549 = assay: Growth inhibition of human A549/ATCC cells assessed as cell growth at 10 uM incubated for 48 hrs by sulforhodamine B assay relative to control; details: A549, 48 h, read-out: Activity; in short: as §3
# K562 = assay: Growth inhibition of human K562 cells assessed as cell growth at 10 uM incubated for 48 hrs by sulforhodamine B assay relative to control; details: K562, 48 h, read-out: Activity; in short: as §3
# MDA-MB-231 = assay: Growth inhibition of human MDA-MB-231 cells assessed as cell growth at 10 uM incubated for 48 hrs by sulforhodamine B assay relative to control; details: MDA-MB-231, 48 h, read-out: Activity; in short: as §3
# SK-MEL-2 = assay: Growth inhibition of human SK-MEL-2 cells incubated for 48 hrs by sulforhodamine B assay; details: SK-MEL-2, 48 h; in short: as §4
# [17] = Growth inhibition of human RPMI8226 cells assessed as cell growth at 10 uM incubated for 48 hrs by sulforhodamine B assay relative to control; details: RPMI-8226, 48 h, read-out: Activity; in short: as §3
# [18] = read-out: pLC50 (the source's name) (converted)
compound,measurement,setting,value
CC(C)[C@@]12C[C@@H](NC(=O)CO)[C@@](C)(O1)[C@@H]1CC[C@@H](C)[C@H]1[C@@H]2OC(=O)/C=C/c1ccccc1,GI50,U-251,15.5 µM
same,LC50 (concentration giving 50% net cell kill),U-251,> 50.1 µM
same,TGI,U-251; read-out: pTGI (converted),> 50.1 µM
same,growth at 10 µM,[1],92.1%
same,growth at 10 µM,786-0,73.1%
same,growth at 10 µM,MDA-MB-435,94.6%
same,growth at 10 µM,NCI-H522,76.9%
same,GI50,NCI/ADR-RES,3.47 µM
same,LC50,NCI/ADR-RES,> 50.1 µM
same,TGI,NCI/ADR-RES; read-out: pTGI (converted),> 50.1 µM
same,GI50,HT-29,16.6 µM
same,LC50,HT-29,> 50.1 µM
same,TGI,HT-29; read-out: pTGI (converted),> 50.1 µM
same,GI50,[2],22.4 µM
same,LC50 (50% lethal concentration),[2],> 50.1 µM
same,TGI,[2]; read-out: pTGI (converted),> 50.1 µM
same,growth at 10 µM,SK-MEL-5,90.6%
same,growth at 10 µM,[3],84.9%
same,growth at 10 µM,[4],101%
same,GI50,MCF7,14.5 µM
same,CC50,MCF7; [18],> 50.1 µM
same,TGI,MCF7; read-out: pTGI (converted),> 50.1 µM
same,GI50,[5],24.5 µM
same,CC50,[5]; [18],> 50.1 µM
same,TGI,[5]; read-out: pTGI (converted),> 50.1 µM
same,growth at 10 µM,SN12C [6],48.8%
same,growth at 10 µM,[7],102%
same,growth at 10 µM,[8],63.3%
same,growth at 10 µM,[9],102%
same,GI50,[10],11.7 µM
same,CC50,[10]; [18],> 50.1 µM
same,TGI,[10]; read-out: pTGI (converted),> 50.1 µM
same,GI50,[11],16.6 µM
same,LC50,[11],> 50.1 µM
same,TGI,[11]; read-out: pTGI (converted),> 50.1 µM
same,GI50,SN12C [12],10.7 µM
same,CC50,SN12C [12]; [18],> 50.1 µM
same,TGI,SN12C [12]; read-out: pTGI (converted),> 50.1 µM
same,GI50,[13],6.17 µM
same,CC50,[13]; [18],> 50.1 µM
same,TGI,[13]; read-out: pTGI (converted),> 50.1 µM
same,growth at 10 µM,[14],61.1%
same,GI50,[15],10.5 µM
same,CC50,[15]; [18],> 50.1 µM
same,TGI,[15]; read-out: pTGI (converted),45.7 µM
same,growth at 10 µM,[16],103%
same,growth at 10 µM,A549,91.7%
same,growth at 10 µM,K562,86.6%
same,growth at 10 µM,MDA-MB-231,97.2%
same,GI50,SK-MEL-2,14.8 µM
same,LC50,SK-MEL-2,> 50.1 µM
same,TGI,SK-MEL-2; read-out: pTGI (converted),37.2 µM
same,growth at 10 µM,[17],90.6%
